Measurements taken from ChEMBL document CHEMBL6103596, “Design, Synthesis, and Biological Evaluation of BODIPY-Caged Resiquimod as a Dual-Acting Phototherapeutic” (J Med Chem, 2025).
Active and inactive are the calls of the source. No cut-off for these calls is given here.

How the values were obtained:
[1] = molecular target: T1, Toll-like receptor 7 (Homo sapiens) (UniProt Q9NYK1); assay: Activation of TLR7 in human AD293 cells assessed as IkappaB-alpha degradation at 10 uM preincubated with NAC followed by compound addition and measured after 30 mins by Western blot analysis; assay type: cell-based
T1 sequence (whole entry): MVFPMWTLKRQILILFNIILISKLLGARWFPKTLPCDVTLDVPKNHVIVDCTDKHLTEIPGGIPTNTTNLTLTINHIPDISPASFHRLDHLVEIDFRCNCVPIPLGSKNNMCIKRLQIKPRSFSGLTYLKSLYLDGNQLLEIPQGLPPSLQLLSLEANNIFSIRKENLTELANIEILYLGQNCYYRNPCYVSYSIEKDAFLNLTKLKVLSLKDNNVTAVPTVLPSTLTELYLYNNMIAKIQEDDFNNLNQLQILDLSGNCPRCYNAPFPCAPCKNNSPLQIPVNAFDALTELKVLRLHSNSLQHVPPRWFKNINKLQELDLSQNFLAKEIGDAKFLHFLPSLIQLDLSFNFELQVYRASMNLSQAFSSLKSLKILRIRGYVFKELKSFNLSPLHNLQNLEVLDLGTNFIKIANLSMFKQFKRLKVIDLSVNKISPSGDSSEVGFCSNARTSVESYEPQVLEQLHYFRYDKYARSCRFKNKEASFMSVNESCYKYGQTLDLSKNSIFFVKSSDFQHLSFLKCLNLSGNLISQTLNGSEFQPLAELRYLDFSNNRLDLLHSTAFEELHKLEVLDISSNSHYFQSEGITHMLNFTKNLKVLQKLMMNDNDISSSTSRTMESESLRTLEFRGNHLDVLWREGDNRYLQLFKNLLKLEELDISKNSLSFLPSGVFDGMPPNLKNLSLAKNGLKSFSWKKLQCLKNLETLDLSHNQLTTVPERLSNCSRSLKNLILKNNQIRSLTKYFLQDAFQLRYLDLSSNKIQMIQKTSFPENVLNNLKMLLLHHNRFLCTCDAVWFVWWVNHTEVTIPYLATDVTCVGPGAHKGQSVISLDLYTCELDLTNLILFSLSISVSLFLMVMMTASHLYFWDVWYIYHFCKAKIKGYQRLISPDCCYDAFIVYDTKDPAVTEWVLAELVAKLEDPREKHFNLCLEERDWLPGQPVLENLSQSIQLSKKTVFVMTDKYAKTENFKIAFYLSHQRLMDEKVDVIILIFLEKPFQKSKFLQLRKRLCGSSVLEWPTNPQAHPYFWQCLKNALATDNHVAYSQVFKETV
Procedure, shortened: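 Stable TLR7-expressing AD293 line made by TLR7 plasmid transfection and hygromycin B selection (250 μg/mL, 10 days). Cells pretreated with N-acetyl-cysteine, then given 10 μM compound, with or without 30 min 650 nm red-light irradiation. Lysates run on 10% SDS-PAGE and blotted to PVDF. Total IκB probed (1:1000) with GAPDH loading control, ECL detection. Means of three experiments.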

[2] = Upregulation of TNF-alpha mRNA expression in mouse RAW264.7 cells assessed as fold change at 100 nM preincubated with NAC followed by compound addition and measured after 30 mins under 650nm LED light irradiation by real-time PCR analysis; assay type: functional; conditions: 0.5 h
Procedure, shortened: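 RAW264.7 cells seeded at 0.3 million per 35 mm dish. Next day, pretreated with 10 mM N-acetyl-cysteine for 30 min, then given 100 nM compound and 650 nm LED light for 30 min. Total RNA taken 24 h later and reverse transcribed with random primers. SYBR real-time PCR run for 40 cycles (95/60/72 °C). Quantities calculated by the Ct method. Results given as fold change, means ± SD.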

[3] = Induction of superoxide anion radical assessed as DMPO-O2 radical adduct formation under dark condition measured after 10 mins by ESR spectra analysis; assay type: functional
Procedure, shortened: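 ESR spectra recorded with DMPO as spin trap to detect superoxide and/or hydroxyl radical adducts, before and after 10 min irradiation of compound.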

[4] = Dark toxicity in human HaCaT cells assessed as cell viability at 10 uM under dark condition and measured after 72 hrs by CCK-8 method relative to control; assay type: cell-based; conditions: read-out: Activity
Procedure, shortened: (§1)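 A549, HaCaT and HeLa cells seeded at 2 × 10^3 cells/well in phenol red-free DMEM with 10% FBS. After 24 h, medium replaced with 1% DMSO containing 10 μM compound. After 90 min, one plate kept dark and one exposed to 530 or 650 nm LED (30 mW) for 15 min. Plates incubated 72 h, then CCK-8 read at 450 nm. Viability taken relative to dark control. Triplicates (HaCaT six).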

[5] = Phototoxicity in human HaCaT cells assessed as cell viability at 10 uM under 530 ot 650nm 30 mW LED light irradiation and measured after 72 hrs by CCK-8 method relative to control; assay type: functional; conditions: light or radiation study, read-out: Activity; procedure, shortened: as §1
[6] = Thermal stability of compound in DMSO-d6 at 37.5 degree C measured after 2 days by 1H NMR spectroscopy analysis relative to control; assay type: physicochemical; conditions: 48 h; time 2 day
Procedure, shortened: (§2)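 Compound in DMSO-d6 followed by 1H NMR. Degradation taken from the intensity of three signals (one resiquimod, one BODIPY, and the linkage NH), each relative to the DMSO-d6 internal standard, and the three averaged.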

[7] = Thermal stability of compound in DMSO-d6 at 37.5 degree C measured after 3 days by 1H NMR spectroscopy analysis relative to control; assay type: physicochemical; conditions: 72 h; time 3 day; procedure, shortened: as §2
[8] = Photorelease activity of the compound in DMSO-d6 measured within 90 mins under 660nm 400mW LED light by 1H NMR spectroscopy analysis relative to control; assay type: ADME; conditions: 1.5 h
[9] = Photorelease activity of the compound in aqueous solution at 30 uM under 647 nm 400mW LED light by 1H NMR spectroscopy analysis; assay type: ADME; conditions: buffer, time 10-40 min
[10] = Photorelease activity of the compound in aqueous solution at 30 uM under dark condition by 1H NMR spectroscopy analysis; assay type: ADME; conditions: buffer

Activity [1]: inactive
Activity [6]: 11%
Activity [7]: 15%
Activity [8]: ~ 90%
Activity [9]: Time-dependent-effect
Activity [10]: Not_active
SMILES: CCOCc1nc2c(NC(=O)OCC3=C4C(C)=CC(/C=C/c5ccc(OCCOCCOCCOC)cc5)=[N+]4[B-](C)(C)n4c(/C=C/c5ccc(OCCOCCOCCOC)cc5)cc(C)c43)nc3ccccc3c2n1CC(C)(C)O
fold change (FC) [2]: ~2
Activity [3]: inactive
viability at 72 h, 10 µM [4]: 2%
viability at 10 µM [5]: 41%
